These results are taken from ChEMBL document CHEMBL5500359, “Identification of a new bisindolinone arresting IGROV1 cells proliferation” (Eur J Med Chem, 2024).

Calls of active or inactive are those of the source. The rule behind the calls is not given here.

In experiment [1] the test system is Panel NCI-60 (60 carcinoma cell lines). As to the kind of experiment: Cytostatic activity against human Panel NCI-60 (60 carcinoma cell lines) incubated for 48 hrs by SRB assay. It counts as functional. The gist of the method:
(§1)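 NCI-60 five-concentration screen: lines seeded 5×10^3–4×10^4 cells/well depending on line; compound diluted in fresh medium at scalar concentrations 0–100 or 0–1000 μM; 48 h exposure, in situ fixation, sulforhodamine B protein staining, optical density read; GI50, TGI and LC50 per NCI procedures; panel mean = mean graph midpoint.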
In general terms: Sulforhodamine B stains cellular protein and so reports cell mass.

The test system of another experiment is Ovarian cancer cell line. As to the kind of experiment: Cytostatic activity against human Ovarian cancer cells incubated for 48 hrs by SRB assay. It counts as functional. A digest of the protocol:
as §1

The test system of the next experiment is Melanoma cell line. In words: […] against human Melanoma cells incubated for 48 hrs by SRB assay. Particulars: read-out: LC50 (the source's name). It counts as functional. A digest of the protocol:
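NCI DTP five-concentration screen. Cells were seeded at 5 × 10³–4 × 10⁴ cells/well, depending on the line. Compounds were diluted in fresh medium and added at scalar concentrations over 0–1000 µM or 0–100 µM. After 48 h the cells were fixed in situ, stained with sulforhodamine B, and optical density was read. GI50, TGI and LC50 were derived by NCI procedures, and the panel mean is the mean graph midpoint.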

The next experiment has as its system Colon carcinoma cell. In words: Cytostatic activity against human Colon carcinoma cells incubated for 48 hrs by SRB assay. In kind it is functional. A digest of the protocol: as §1
In experiment [2] the test system is Panel NCI-60 (60 carcinoma cell lines). In words: Cell growth inhibition of human Panel NCI-60 (60 carcinoma cell lines) incubated for 48 hrs by SRB assay. In kind it is functional. A digest of the protocol: as §1
Another experiment deals with Renal cancer cell line. As to the kind of experiment: Cell growth inhibition of human Renal cancer cells incubated for 48 hrs by SRB assay. In kind it is functional. A digest of the protocol:
as §1

The test system of another experiment is CNS carcinoma cell. In words: Cell growth inhibition of human CNS carcinoma cells incubated for 48 hrs by SRB assay. In kind it is functional. The gist of the method: as §1
Experiment [3] can be described thus: Cell growth inhibition of human Leukemia cancer cells incubated for 48 hrs by SRB assay. In kind it is functional. A digest of the protocol: as §1
A further experiment concerns NSCLC. As to the kind of experiment: Cell growth inhibition of human NSCLC cells incubated for 48 hrs by SRB assay. In kind it is functional. A digest of the protocol: as §1
Experiment [4] deals with IGROV-1. In words: Antiproliferative activity against human IGROV-1 cells assessed as doubling time at 5 uM incubated for 24 to 48 hrs (reference value: 23.9 +/- 2.4 hrs). In kind it is functional. Particulars: time 24-48 hrs. A digest of the protocol: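 Quantitative phase imaging on IGROV1 seeded 4×10^3/well, 24 h later given 5 μM (six replicates; DMSO ≤0.1% final). Images hourly for 2 days at 37 °C, 5% CO2. Cell count and confluence normalized to experiment start; doubling time derived from growth.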

For experiment [5], the system named is IGROV-1. As to the kind of experiment: Induction of cell cycle arrest in human IGROV-1 cells assessed as decrease in cell accumulation at G2/M phase at 5 uM incubated for 24 hrs by PI staining based flow cytometry relative to control. In kind it is functional. The arrangement: scale not given: the % may be the effect or the level left. The gist of the method:
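IGROV1 plated 2×10^4 cells/cm², after 24 h given 5 μM for 24 h; cells detached, PBS-washed, stained 30 min at room temperature in dark with 50 μg/mL propidium iodide, 10 μg/mL RNase, 0.01% Igepal, 0.1% sodium citrate; DNA content by flow cytometry, phase percentages versus untreated.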
For orientation: A flow cytometer gives signals particle by particle.

Experiment [6] is described as follows: Upregulation of histone H2/H3 acetylation in human IGROV-1 cells incubated for 6 hrs by Western blot analysis relative to control. It counts as functional. The gist of the method:
(§2)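 IGROV1 seeded 1.5×10^4 cells/cm², after 48 h exposed 6 h to 5 μM final; histones acid-extracted (0.4 N H2SO4) from nuclei isolated with 10 mM butyrate washes, acetone-precipitated, 15% SDS-PAGE, blotted with anti-acetyl-lysine; densitometry normalized to histone H1, percent of vehicle, mean ± SD of three experiments.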
(In western blotting, separated proteins are transferred to a membrane and probed.)

Experiment [7] can be described thus: Upregulation of histone H4 acetylation in human IGROV-1 cells incubated for 6 hrs by Western blot analysis relative to control. It counts as functional. The gist of the method:
as §2

Experiment [8] has as its system IGROV-1. As to the kind of experiment: Downregulation of ITAG5 mRNA level in human IGROV-1 cells at 5 uM incubated for 6 hrs by RT-PCR analysis. In kind it is functional, cell-based. The gist of the method:
(§3)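 IGROV1 given 5 μM versus vehicle; RNA extracted by spin column, reverse transcribed, CCND1, CDKN1A and ITAG5 transcripts quantified by qRT-PCR as fold change versus vehicle; at least triplicate, Student's t-test, p<0.05.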

The test system of experiment [9] is IGROV-1. In words: Downregulation of ITAG5 level in human IGROV-1 cells at 5 uM incubated for 6 hrs by Western blot analysis. It counts as functional, cell-based. The gist of the method:
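IGROV1 exposed to 5 μM; RIPA lysates at 4 °C, protein quantified, SDS-PAGE (12.5% or 7.5%), nitrocellulose blot probed overnight at 4 °C for cyclin D1 or α5 integrin subunit; densitometry normalized to α-tubulin, percent of vehicle, mean ± SD of three experiments.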

Experiment [10] relates to IGROV-1. In words: Effect on p21 mRNA level in human IGROV-1 cells at 5 uM incubated for 6 hrs by RT-PCR analysis. In kind it is functional, cell-based. A digest of the protocol:
as §3

Experiment [11] relates to IGROV-1. In words: Induction of DNA damage in human IGROV-1 cells assessed as increase in gamma-H2AX phosphorylation at 5 uM pretreated for 24 hrs followed by UV exposure for 6 hrs by Western blot analysis. It counts as functional, cell-based. Particulars: time 30.0 hrs. A digest of the protocol: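 IGROV1 pretreated 24 h with 5 μM, then UV-irradiated with a 7.5 W lamp for 3 min; UV alone as positive control. Cyclin D1 and RAD51 by RIPA-lysate Western blot normalized to α-tubulin; γH2AX by acid-extracted histone blot normalized to H1; percent of vehicle, mean ± SD, three experiments.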

The test system of experiment [12] is IGROV-1. In words: Downregulation of RAD51 mRNA level in human IGROV-1 cells at 5 uM pretreated for 24 hrs followed by UV exposure for 6 hrs by qRT-PCR analysis. Particulars: time 30.0 hrs. It counts as functional, cell-based. The gist of the method: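 IGROV1 pretreated 24 h with 5 μM then UV-irradiated (7.5 W lamp, 3 min); CCND1 and RAD51 mRNA by qRT-PCR after column RNA extraction and reverse transcription, fold change versus vehicle; at least triplicate, Student's t-test.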

Regarding `CC(C)(C)c1cc(/C=C2/C(=O)Nc3cc(Cl)ccc32)c(O)c(/C=C2/C(=O)Nc3cc(Cl)ccc32)c1`, the GI came out at 12.02 µM in experiment [1] and 3.63 µM in the experiment on NSCLC. The TGI (commonly the concentration giving total growth inhibition) in the experiment with Ovarian cancer cell line is 10 µM; in the experiment with Colon carcinoma cell, 13.2 µM. Moreover, the CC50 with Melanoma cell line was 8.51 µM. The GI50 – broadly, the concentration that inhibits growth by half – in experiment [2] amounted to 3.02 µM; in the experiment on Renal cancer cell line it was 2.69 µM; in the experiment with CNS carcinoma cell, 2.75 µM; in experiment [3], 2.45 µM. Further, the Time with IGROV-1 [4] was 113.3 h. Also, the Activity amounted to 11.9% in the experiment with IGROV-1 [5], 55.2% in experiment [6] and 68.5% in experiment [7]. Also, the outcome in the experiment with IGROV-1 [8], in the experiment on IGROV-1 [9], with IGROV-1 [11] and in the experiment with IGROV-1 [12] was Active. Also, the result in the experiment on IGROV-1 [10] was inactive.
